Experimental data from different studies.
Compare with care: the assays were run in different laboratories.

Structure (SMILES) | tested on | assay | system | conditions | endpoint | result
N#Cc1c(-c2ccc(OCc3ccccc3)cc2)c(C(N)=O)c(N)n(N)c1=O | Saccharomyces cerevisiae | microbial growth, well diffusion | ATCC9763 | 500 µg/mL | inhibition zone | 16 mm
Nc1ccc(/C=C/C(=O)NCc2cc3cc(-c4ccc(C(=O)N5CCC(F)(F)CC5)cc4)cc(-c4ccc(F)cc4)c3o2)cn1 | PANC-1 | cell growth or viability, CCK-8 |  | 72 h | IC50 | > 20 µM
O=C(NC(=S)Nc1ccccc1O)c1ccco1 | Leishmania tropica | parasite growth, resazurin |  | promastigote | IC50 | 4.19 µM
COc1ccc(Cc2[nH]/c(=N/C(=O)C34CC5CC(CC(C5)C3)C4)n(C)c2-c2ccc(OC(=O)c3ccccc3)c(OC)c2)cc1 | Hepatitis B virus | viral replication, inhibitor | HePAD38 |  | IC50 | 9.82 µM
C=CC(=O)Nc1cc(Nc2nccc(-c3cn(C)c4ccccc34)n2)c(OC)cc1N(C)CCN(C)C | PANC-1 | cell growth or viability, MTS |  | 72 h | IC50 | 7.14 µM
O=C(NC(=S)Nc1ccccn1)c1ccco1 | Leishmania tropica | parasite growth, resazurin |  | promastigote | IC50 | 0.94 µM
N#Cc1c(-c2ccc(OCc3ccccc3)cc2)c(C(N)=S)c(N)n(N)c1=O | Saccharomyces cerevisiae | microbial growth, well diffusion | ATCC9763 | 500 µg/mL | inhibition zone | 17 mm
O=C(NC(=S)Nc1cccc(O)c1)c1cccs1 | Leishmania tropica | parasite growth, resazurin |  | promastigote | IC50 | 0.48 µM
CN(C)c1ccc(-c2c(C(N)=S)c(N)n(N)c(=O)c2C#N)cc1 | Saccharomyces cerevisiae | microbial growth, well diffusion | ATCC9763 | 500 µg/mL | inhibition zone | 14 mm
C=CC(=O)NC1CCN(c2ncc3ncnc(Nc4ccc(Oc5ccc6c(c5)ncn6C)c(C)c4)c3n2)CC1 | NUGC-4 | cell growth or viability |  |  | EC50 | 0.0144 µM
N#Cc1c(-c2ccc(Cl)cc2Cl)c(C(N)=S)c(N)n(N)c1=O | Saccharomyces cerevisiae | microbial growth, well diffusion | ATCC9763 | 500 µg/mL | inhibition zone | 11 mm
Nc1ccc(/C=C/C(=O)N2CCc3c(oc4c(-c5ccc(F)cc5)cc(-c5ccc(C(=O)N6CCC(F)(F)CC6)nn5)cc34)C2)cn1 | PANC-1 | cell growth or viability, CCK-8 |  | 72 h | IC50 | > 20 µM
